# The list is not random: actives were taken first. Their share in the collection is about 2%.
# HSP90 inh = HSP90 refolding inhibition in rabbit reticulocyte lysate; inhibition, % at 5.6 µM; AID 1789; 290,000 tested, 0.91% active; luciferase refolding luminescence, 3 h;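 active = inhibition above the screen-wide mean plus 3 SD, computed separately per campaign, cut at about 16% in these data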;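 note: 0% = DMSO wells and 100% = 60 µM geldanamycin wells; inhibitors lower the luminescence because luciferase stays unfolded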
# PPC-1+TRAIL kill = kills PPC-1 cancer cells in the presence of TRAIL | 220,000 tested, 0.41% active | cell killing (% activity), % at 4 µM or 5 µM | PPC-1 cells + TRAIL, ATPLite viability luminescence;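 active = cell killing above 50% in the first pass at 4 µM, then a duplicate retest at 5 µM averaging 50% or more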;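 note: plate controls were cells with TRAIL plus DMSO for no effect and medium-only wells lacking cells for full effect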
# FLuc inhib CS = inhibits firefly luciferase, flagging false hits in luciferase inhibition screens; P08659; ATPLite firefly luciferase biochemical luminescence, 10 min; inhibition, % at 10 µM; 200,000 tested, 1.5% active;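 active = inhibition above about 50% when tested at 10 µM, limit read from the data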
# Target sequence (P08659 whole entry, looked up): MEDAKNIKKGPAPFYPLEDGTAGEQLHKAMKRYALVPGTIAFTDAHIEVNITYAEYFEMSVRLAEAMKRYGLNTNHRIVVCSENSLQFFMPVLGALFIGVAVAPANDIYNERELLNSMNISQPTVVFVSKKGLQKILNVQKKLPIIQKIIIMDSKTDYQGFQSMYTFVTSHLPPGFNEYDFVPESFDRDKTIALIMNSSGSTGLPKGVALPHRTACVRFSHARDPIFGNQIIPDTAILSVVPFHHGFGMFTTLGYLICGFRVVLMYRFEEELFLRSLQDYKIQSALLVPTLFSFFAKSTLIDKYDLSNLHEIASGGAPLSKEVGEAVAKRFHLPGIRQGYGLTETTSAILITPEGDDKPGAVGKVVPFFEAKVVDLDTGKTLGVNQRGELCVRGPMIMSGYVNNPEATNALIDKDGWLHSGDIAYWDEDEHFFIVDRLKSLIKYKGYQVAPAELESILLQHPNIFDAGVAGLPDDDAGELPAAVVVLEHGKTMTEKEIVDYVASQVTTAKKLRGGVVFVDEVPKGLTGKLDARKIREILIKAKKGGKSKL
# C8 TRAIL sens = sensitizes caspase-8 expressing cells to TRAIL. NB7+C8 cells + TRAIL, ATPlite viability luminescence. inhibition (viability loss, TRAIL sensitization), % at 10 µM. 360,000 tested, 1% active;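 active = compounds causing at least 50% loss of cell viability in the single-dose screen, relative to plate controls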
# FLuc stim CS = firefly luciferase counter-screen for stimulation assays; P08659; ATPlite luciferase biochemical, luminescence, 10 min; 0 = ATP-free wells, 1 = DMSO control; activation factor at 10 µM; 200,000 tested, under 10 active; AID 1027;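 active = luciferase activation factor, scaled between plate controls, of at least 2 with compound at 10 µM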
#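 Material: Luciferase/luciferin reagent mix | Doses: Test compounds dosed from 2 mM stocks in 100% DMSO | Timing: 10 min incubation after luciferase reagent addition, room temperature | Measured by: Luminescence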
# HSP90 inh confirm = HSP90 inhibition, confirmation assay; shares compounds with HSP90 inh; rabbit reticulocyte lysate, luciferase refolding luminescence, 3 h; inhibition, % at 5.9 µM; 2,300 tested, 64% active; in the data active = inhibition above about 18%;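 note: 0% = vehicle wells and 100% = reference inhibitor wells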
# FLuc counter = blocks native firefly luciferase in HSP90 counter-screen; shares compounds with HSP90 inh; purified native firefly luciferase, luminescence; inhibition, % at 5.9 µM; 2,300 tested, 48% active;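 active = inhibition above the mean inhibition of all tested sample wells plus 3 SD, cut at about 10% in these data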;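 note: 0% = DMSO with luciferase and 100% = wells lacking luciferase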
# * = called active by the depositor; . = no result shown.
SMILES,HSP90 inh,PPC-1+TRAIL kill,FLuc inhib CS,C8 TRAIL sens,FLuc stim CS,HSP90 inh confirm,FLuc counter
O=C(O)C1CCCCC1C(=O)Nc1ccc2c(c1)OCCO2 (stereo unspecified),29.2*,2.6,-3.1,11.1,1,2.3,6.1
Cc1c(C(=O)O)cccc1-n1c(C)cc(/C=N/NC(=O)c2cc3ccccc3o2)c1C,21.5*,15.2,9.6,6.6,0.9,14.5,-11.1
COc1cccc(NC(=O)c2cc3ccccc3o/c2=N\O)c1,48.2*,.,.,55.0*,.,65.6*,62.9*
N/C(=N\OC(=O)c1cccc(F)c1)c1ccccn1,31.0*,.,.,55.9*,.,16.1*,68.4*
O=C1CC(c2ccc3c(c2)OCO3)Sc2nc3ccccc3n21 (stereo unspecified),47.4*,-7.6,68.6*,31.4,0.3,71.6*,69.4*
O=C(Nc1nc2ccccc2c2nc3ccccc3n12)c1ccc(F)cc1,1.4,6.0,-4.6,.,1,.,.
CCOC(=O)c1nnn2c1nc(SCC(C)=O)c1ccccc12,9.2,12.2,.,-7.1,.,.,.
COc1ccccc1N1CCN(/N=C/c2ccc(C(=O)O)cc2)CC1,46.4*,.,.,8.2,.,60.4*,38.8*
CC(C)(C)c1ccc(C(=O)NCCc2ccccc2)cc1,21.4*,.,.,40.1,.,53.1*,42.9*
O=C(O)C1C2C=CC(C2)C1C(=O)Nc1cccc(C(=O)N2CCCCC2)c1 (stereo unspecified),29.6*,17.6,-5.6,4.4,1.1,-6.6,-9.5
CS(=O)(=O)N1CCC(Oc2cccc(C(=O)NCCCC3CCCC3)c2)CC1,29.4*,.,.,5.1,.,-6.8,-11.1
Cc1cc(C(=O)CSc2ncccn2)c(C)n1Cc1ccco1,17.4*,17.2,63.5*,10.8,0.4,46.4*,37.3*
CCc1ccc(OC2(C)CCN(Cc3ccc4c(c3)OCCO4)C2)cc1 (stereo unspecified),.,.,.,1.2,.,.,.
Cc1ccccc1-n1nc2c(c1NC(=O)c1cccs1)CS(=O)(=O)C2,0.5,.,.,-7.4,.,.,.
O=C(O)c1cccc(NS(=O)(=O)c2ccc3c(c2)C(=O)c2ccccc2C3=O)c1,22.2*,3.6,.,16.3,.,6.5,-4.2
COc1cccc2oc3cc(C#CC4(O)CCCCC4)ccc3c(=O)c12,25.6*,.,.,72.2*,.,29.7*,19.4*
c1ccc(SC23CCCCN(CCC2)[C@]32CO2)cc1 (stereo partly specified),.,.,.,-5.1,.,.,.
COc1ccc(C(=O)Nc2nnc(SCC(=O)NC3CC3)s2)cc1,22.5*,.,.,78.4*,.,28.6*,16.1*
COCCn1c(C)cc(C2=NNC(=Nc3ccccc3)SC2)c1C,50.9*,22.2,88.0*,37.4,0.1,38.7*,32.9*
COc1ccc(OC)c(N(CC(=O)N2CCN(Cc3ccccc3)CC2)S(C)(=O)=O)c1,19.8*,.,.,-0.2,.,-1.5,-5.6
c1ccc(Nc2ccccn2)nc1,24.6*,8.2,.,3.0,.,0.8,-2.0
Cc1ccc2nc(-c3ccccn3)[nH]c2c1,46.3*,.,.,70.3*,.,60.8*,51.2*
Cc1cccc(N2CCN(C(C(=O)NCc3ccccc3)c3ccc(F)cc3)CC2)c1C (stereo unspecified),.,.,.,3.6,.,.,.
Cc1ccc(-c2nc(COC(=O)C3=NN(c4ccccc4)C(=O)CC3)cs2)cc1,.,.,.,0.0,.,.,.
CN=c1scc(-c2ccc(F)cc2)n1/N=C/c1ccc(O)c(O)c1,19.7*,20.0,89.6*,74.0*,0.1,42.4*,18.8*
SMILES,HSP90 inh,PPC-1+TRAIL kill,FLuc inhib CS,C8 TRAIL sens,FLuc stim CS,HSP90 inh confirm,FLuc counter
COc1cc(OC)c(OC)cc1CNC(=O)c1cccc(S(=O)(=O)N2CCc3ccccc3C2)c1,.,.,.,26.3,.,.,.
CC1(C)CN=C(N(Cc2ccccc2)C(=O)Nc2ccccc2)S1,19.0*,22.6,7.9,8.5,0.9,29.4*,18.7*
CCn1cc(C(=O)NC2CCc3ccccc32)c(=O)c2ccc(C)nc21 (stereo unspecified),26.8*,-10.9,-2.5,.,1,-2.6,-8.8
Cc1ccc(S(=O)(=O)NCc2ccncc2)cc1C,30.0*,33.2,-9.1,28.6,1.1,-1.4,-4.1
O=C(Nc1ccccc1)C1=C[C@@H](C2CCCCC2)C[C@@H](OCCCCO)O1,25.9*,0.2,6.4,10.7,0.9,35.5*,27.5*
CC(=O)NC12CC3CC(C1)CC(C(=O)OCC(=O)NC(=O)c1cccn1C)(C3)C2,6.8,10.3,-7.7,15.9,1.1,.,.
